Source: ChEMBL document CHEMBL5712920, “The histone methyltransferase inhibitor A-366 enhances hemoglobin expression in erythroleukemia cells upon co-exposure with chemical inducers in culture” (J Biol Res (Thessalon), 2021)
Calls of active or inactive are those of the source. The calls are words filed in the database; no cut-off is given here.

How the values were obtained:
FLC clone 745 [1] = test: Induction of cell cycle arrest in HMBA-stimulated mouse FLC clone 745 cells assessed as accumulation cells at G2/M phase at 10^-6 M after 72 hrs by PI staining based flow cytometric analysis (reference value: 9.86%); assay type: functional; details: dose 1 10^-6M, at 1 µM
Summary of the method: (§1)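 MEL cells plated at 5 × 10^5 per well and synchronized by serum deprivation for 24 h. Cells then incubated with compound at 10−6 M, alone or with HMBA 5 × 10−3 M, for 24, 48 and 72 h. Fixed in 70% ethanol overnight at 4 °C, stained with propidium iodide, and DNA content measured by flow cytometry to assign subG1, G1, S, G2/M and >4N fractions.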

[2] = Inhibition of G9a/GLP in HMBA-stiumulated mouse FLC clone 745 cells assessed as increase in erythroid differentiation at IC50 concentration measured after 96 hrs by benzidine-H2O2 based assay (reference value: 79.45%); details: condition erythroleukemia
K562 [3] = test: Induction of apoptosis in human K562 cells assessed as effect on caspase-9 mRNA expression level at 1 to 10 uM cells after 48 hrs by qPCR analysis; assay type: toxicity, cell-based; details: k562, 48 h, dose 1-10 µM
Summary of the method: (§2)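 K562 cells at 10^5 cells/ml grown without compound (control) or with 10−6 M or 10−5 M compound for 48 h. Total RNA isolated, then checked by gel electrophoresis and spectrophotometry. Transcripts quantified by qPCR.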

FLC clone 745 [4] = test: Induction of cell cycle arrest in mouse FLC clone 745 cells assessed as accumulation cells at G2/M phase at 10^-6 M after 24 hrs by PI staining based flow cytometric analysis (reference value: 14.35%); assay type: functional; details: dose 1 10^-6M, at 1 µM; summary of the method: as §1
FLC clone 745 [5] = test: Induction of cell cycle arrest in HMBA-stimulated mouse FLC clone 745 cells assessed as accumulation cells at G2/M phase at 10^-6 M after 24 hrs by PI staining based flow cytometric analysis (reference value: 9.52%); assay type: functional; details: dose 1 10^-6M, at 1 µM; summary of the method: as §1
FLC clone 745 [6] = test: Induction of cell cycle arrest in mouse FLC clone 745 cells assessed as accumulation cells at > 4N phase at 10^-6 M after 48 hrs by PI staining based flow cytometric analysis (reference value: 7.11%); assay type: functional; details: dose 1 10^-6M, at 1 µM; summary of the method: as §1
[7] = Cytotoxicity against HMBA-stiumulated mouse FLC clone 745 cells assessed as cell viability measured after 48 hrs by Neubauer chamber based microscopic analysis (reference value: 50.563%); assay type: toxicity; details: HMBA-stimulated FLC clone 745 cells, read-out: Activity
FLC clone 745 [8] = test: Inhibition of G9a/GLP in HMBA-stiumulated mouse FLC clone 745 cells assessed as increase in HBB mRNA expression at 10^-6 M after 48 hrs by qPCR analsysis; assay type: cell-based; details: dose 1.0 10^-6M
Summary of the method: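 MEL cells treated for 48 h with HMBA 5 × 10−3 M plus compound at 10−6 M. Total RNA reverse-transcribed, and β-globin transcripts measured by qPCR. Data normalized to β-actin using the 2−ΔΔCt method; Student's t-test.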

FLC clone 745 [9] = test: Induction of cell cycle arrest in HMBA-stimulated mouse FLC clone 745 cells assessed as accumulation cells at subG1 phase at 10^-6 M after 48 hrs by PI staining based flow cytometric analysis (reference value: 43.83%); assay type: functional; details: dose 1 10^-6M, at 1 µM; summary of the method: as §1
FLC clone 745 [10] = test: Induction of cell cycle arrest in HMBA-stimulated mouse FLC clone 745 cells assessed as accumulation cells at S phase at 10^-6 M after 48 hrs by PI staining based flow cytometric analysis (reference value: 31.43%); assay type: functional; details: dose 1 10^-6M, at 1 µM; summary of the method: as §1
FLC clone 745 [11] = test: Induction of cell cycle arrest in mouse FLC clone 745 cells assessed as accumulation cells at G2/M phase at 10^-6 M after 72 hrs by PI staining based flow cytometric analysis (reference value: 24.82%); assay type: functional; details: dose 1 10^-6M, at 1 µM; summary of the method: as §1
K562 [12] = test: Induction of apoptosis in human K562 cells assessed as effect on Bax mRNA expression level at 1 to 10 uM cells after 48 hrs by qPCR analysis; assay type: toxicity, cell-based; details: k562, 48 h, dose 1-10 µM; summary of the method: as §2
FLC clone 745 [13] = test: Induction of cell cycle arrest in HMBA-stimulated mouse FLC clone 745 cells assessed as accumulation cells at subG1 phase at 10^-6 M after 24 hrs by PI staining based flow cytometric analysis (reference value: 41.78%); assay type: functional; details: dose 1 10^-6M, at 1 µM; summary of the method: as §1
K562 [14] = test: Induction of apoptosis in human K562 cells assessed as effect on caspase-3 mRNA expression level at 1 to 10 uM cells after 48 hrs by qPCR analysis; assay type: toxicity, cell-based; details: k562, 48 h, dose 1-10 µM; summary of the method: as §2
FLC clone 745 [15] = test: Induction of cell cycle arrest in mouse FLC clone 745 cells assessed as accumulation cells at S phase at 10^-6 M after 72 hrs by PI staining based flow cytometric analysis (reference value: 24.02%); assay type: functional; details: dose 1 10^-6M, at 1 µM; summary of the method: as §1
FLC clone 745 [16] = test: Induction of cell cycle arrest in HMBA-stimulated mouse FLC clone 745 cells assessed as accumulation cells at subG1 phase at 10^-6 M after 72 hrs by PI staining based flow cytometric analysis (reference value: 58.77%); assay type: functional; details: dose 1 10^-6M, at 1 µM; summary of the method: as §1
FLC clone 745 [17] = test: Induction of cell cycle arrest in HMBA-stimulated mouse FLC clone 745 cells assessed as accumulation cells at G1/G0 phase at 10^-6 M after 48 hrs by PI staining based flow cytometric analysis (reference value: 15.23%); assay type: functional; details: dose 1 10^-6M, at 1 µM; summary of the method: as §1
FLC clone 745 [18] = test: Induction of cell cycle arrest in HMBA-stimulated mouse FLC clone 745 cells assessed as accumulation cells at > 4N phase at 10^-6 M after 24 hrs by PI staining based flow cytometric analysis (reference value: 9.83%); assay type: functional; details: dose 1 10^-6M, at 1 µM; summary of the method: as §1
FLC clone 745 [19] = test: Induction of cell cycle arrest in HMBA-stimulated mouse FLC clone 745 cells assessed as accumulation cells at G1/G0 phase at 10^-6 M after 72 hrs by PI staining based flow cytometric analysis (reference value: 7.19%); assay type: functional; details: dose 1 10^-6M, at 1 µM; summary of the method: as §1
FLC clone 745 [20] = test: Cytotoxicity against mouse FLC clone 745 cells assessed as reduction in cell viability at IC50 concentration measured up to 96 hrs by Neubauer chamber based microscopic analysis; assay type: toxicity; details: flc clone 745, 96 h
Summary of the method: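 MEL-745 cells treated continuously with compound at its previously determined 48 h IC50, without inducer, for up to 96 h. Total cell number counted daily in a Neubauer chamber. Final DMSO ≤0.2% v/v.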

FLC clone 745 [21] = test: Induction of cell cycle arrest in mouse FLC clone 745 cells assessed as accumulation cells at S phase at 10^-6 M after 48 hrs by PI staining based flow cytometric analysis (reference value: 29.53%); assay type: functional; details: dose 1 10^-6M, at 1 µM; summary of the method: as §1
FLC clone 745 [22] = test: Induction of cell cycle arrest in HMBA-stimulated mouse FLC clone 745 cells assessed as accumulation cells at > 4N phase at 10^-6 M after 48 hrs by PI staining based flow cytometric analysis (reference value: 2.83%); assay type: functional; details: dose 1 10^-6M, at 1 µM; summary of the method: as §1
FLC clone 745 [23] = test: Induction of cell cycle arrest in mouse FLC clone 745 cells assessed as accumulation cells at subG1 phase at 10^-6 M after 72 hrs by PI staining based flow cytometric analysis (reference value: 9.87%); assay type: functional; details: dose 1 10^-6M, at 1 µM; summary of the method: as §1
FLC clone 745 [24] = test: Induction of cell cycle arrest in mouse FLC clone 745 cells assessed as accumulation cells at subG1 phase at 10^-6 M after 24 hrs by PI staining based flow cytometric analysis (reference value: 24.11%); assay type: functional; details: dose 1 10^-6M, at 1 µM; summary of the method: as §1
FLC clone 745 [25] = test: Induction of cell cycle arrest in HMBA-stimulated mouse FLC clone 745 cells assessed as accumulation cells at S phase at 10^-6 M after 72 hrs by PI staining based flow cytometric analysis (reference value: 19.52%); assay type: functional; details: dose 1 10^-6M, at 1 µM; summary of the method: as §1
[26] = Cytotoxicity against mouse FLC clone 745 cells assessed as reduction in cell viability measured after 48 hrs by Neubauer chamber based microscopic analysis; assay type: toxicity

COc1cc2c(cc1OCCCN1CCCC1)N=C(N)C21CCC1
Activity (FLC clone 745 [1]): 6.21%
inhibition (INH) [2]: 83.75%
Activity (K562 [3]): Non-Toxic
Activity (FLC clone 745 [4]): 9.04%
Activity (FLC clone 745 [5]): 6.93%
Activity (FLC clone 745 [6]): 9.4%
viability at 48 h [7]: 42.8%
inhibition (FLC clone 745 [8]): Active
Activity (FLC clone 745 [9]): 50.9%
Activity (FLC clone 745 [10]): 28.62%
Activity (FLC clone 745 [11]): 11.32%
Activity (K562 [12]): Non-Toxic
Activity (FLC clone 745 [13]): 55.4%
Activity (K562 [14]): Non-Toxic
Activity (FLC clone 745 [15]): 23.1%
Activity (FLC clone 745 [16]): 62.86%
Activity (FLC clone 745 [17]): 11.73%
Activity (FLC clone 745 [18]): 9.28%
Activity (FLC clone 745 [19]): 8.17%
Activity (FLC clone 745 [20]): Non-Toxic
Activity (FLC clone 745 [21]): 29.12%
Activity (FLC clone 745 [22]): 3.08%
Activity (FLC clone 745 [23]): 39.53%
Activity (FLC clone 745 [24]): 37.13%
Activity (FLC clone 745 [25]): 19.84%
IC50 at 48 h [26]: > 100 µM
